Assay outcomes from PubChem BioAssay.
Sampled rows, rich in hits. Any-hit rate of the full collection: about 3.1%.
HCV core dimer – blocks dimerization of HCV core protein. TR-FRET GST/Flag-core106 dimerization, 1536-well. inhibition, % at 5 µM. 0.33% of 300,000 active. AID 1899;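 active = inhibition above the mean of all tested compounds plus 3 SD, set per screening campaign, cut at about 45% in these data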
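System: GST/Flag-tagged HCV core106 proteins. Incubation: compound-protein-antibody incubation 4 h at 22.5 °C. Technique: HTRF with 340 nm excitation, 617/671 nm emission. Medium: KF-containing HEPES buffer, pH 7.45, DTT, CHAPS, BSA. Read-out: inhibition (%) from 671 over 617 nm ratio. Also added: Eu(K)-anti-GST 90 ng/mL plus XL665-anti-Flag 1 µg/mL.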
NadD block – inhibitors of Staphylococcus aureus NadD. purified NadD enzyme, colorimetric absorbance read-out. inhibition, % at 20 µM. 0.78% of 360,000 active. AID 602399; in the data active = inhibition above about 26%
PP1 inh – PP1-alpha (human) inhibition in PP5 counter-screen. P62136. purified PP1alpha, OMFP fluorescence. inhibition, % at 6.7 µM. 0.9% of 320,000 active. AID 2235;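 active = inhibition above the mean inhibition of all tested compounds plus 3 SD, computed separately for each screening campaign, cut at about 15% in these data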
Target sequence (P62136 whole entry, looked up): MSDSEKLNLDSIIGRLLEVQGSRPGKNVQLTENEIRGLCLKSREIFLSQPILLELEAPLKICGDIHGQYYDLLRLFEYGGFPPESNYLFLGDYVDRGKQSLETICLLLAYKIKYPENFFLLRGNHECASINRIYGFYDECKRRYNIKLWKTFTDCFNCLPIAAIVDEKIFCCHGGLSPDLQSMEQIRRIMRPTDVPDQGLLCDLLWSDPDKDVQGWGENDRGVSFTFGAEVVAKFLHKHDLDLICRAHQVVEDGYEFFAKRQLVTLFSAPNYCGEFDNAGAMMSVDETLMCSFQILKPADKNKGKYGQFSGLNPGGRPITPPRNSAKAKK
Myeloid diff MLP – promotes myeloid progenitor differentiation; calls only at 10 µM; 1% of 360,000 active; AID 624256; ER-HoxA9 myeloid progenitors, lysozyme-GFP differentiation, flow cytometry;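 active = normalized GFP-positive differentiation at or above the plate's own cutoff, the solvent-only control mean plus 3 SD; inconclusive = no clear call, values can overlap the other calls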;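 note: cells exposed to compound for four days before flow analysis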
PP5 primary – PP5 (human) phosphatase inhibition. P53041. purified PP5c, OMFP substrate fluorescence. inhibition, % at 6.7 µM. 0.18% of 320,000 active. AID 1987;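 active = inhibition above the campaign's mean inhibition across all tested compounds plus 3 SD, cut at about 9.5% in these data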
Fh CTSL1 inh – cathepsin L1 inhibition, PFM18AAP counter-screen. AID 1906. inhibition, % at 5.96 µM. 0.49% of 300,000 active. recombinant F. hepatica cathepsin L1, Z-Leu-Arg-MCA fluorescence;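 active = inhibition above the mean of all tested compounds plus 3 SD, set per screening campaign, cut at about 17% in these data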
Of the large screens only hits and unclear results are named; the others gave an inactive call.

Cc1ccc(N=Nc2ccc(O)c(/C=N\NC(=O)c3ccc(N)cc3)c2)cc1C	NadD block 48
COc1ccc(Cc2c(-c3ccc(OC)c(OC)c3)nc3ccc(C)cn23)c(C)c1	none (no result: HCV core dimer, PP1 inh, PP5 primary, Fh CTSL1 inh)
Cc1ccc(NC(=O)COC(=O)c2ccc([N+](=O)[O-])s2)c(C)c1	Fh CTSL1 inh 28
CCN1C(=O)/C(=C/C=C2\N(CC)c3cc(S(=O)(=O)N(C)C)ccc3N2c2ccccc2)SC1=S	Myeloid diff MLP active
NC[C@H](Cc1ccccc1)NCCCCC1CCCCC1	none (no result: HCV core dimer, Fh CTSL1 inh)
CC(=Nc1ccccc1)C1=C(O)CSC1=O	none
COc1ccc(CC(=O)OCC(=O)c2c[nH]c3ccccc23)cc1	none (no result: HCV core dimer, Fh CTSL1 inh)
O=C(O)CCCCCNC(=O)C(=O)C1C(=O)Nc2ccccc21 (centres undefined)	none
CCCCOC(=O)c1[nH]c2c(c1C)C(=O)CC(c1cc(OC)c(OC)c(OC)c1)C2 (centres undefined)	Myeloid diff MLP active
O=C(NCCCSc1ccccc1)c1cc(Cl)ccc1O	none (no result: HCV core dimer, PP1 inh, PP5 primary, Fh CTSL1 inh)
CC1CCC(N(C)C(=O)CN2C(=O)NC(c3ccccc3)(c3ccccc3)C2=O)CC1 (centres undefined)	none (no result: HCV core dimer, PP1 inh, PP5 primary, Fh CTSL1 inh)
Cc1ccc2cc(C(c3nnnn3C3CCCC3)N(Cc3ccco3)Cc3cccs3)c(=O)[nH]c2c1 (centres undefined)	NadD block 39
CCOC(=O)c1ccccc1NC(=O)COC(=O)C(CC)Oc1ccccc1 (centres undefined)	none (no result: HCV core dimer, PP1 inh, PP5 primary, Fh CTSL1 inh)
Fc1ccc(NCc2cn3ccccc3n2)cc1	Myeloid diff MLP active
C=CCn1c(SCC(C)=O)nc2scc(-c3ccco3)c2c1=O	PP1 inh 15, Fh CTSL1 inh 23
Cc1cnc(CNC(=O)c2csc(COCCO)n2)cn1	none (no result: HCV core dimer, PP1 inh, PP5 primary, Fh CTSL1 inh)
O=C(CSc1ccccc1)NCC1(N2CCCCC2)CCCCC1	Fh CTSL1 inh 60
CC1CN(c2nc3ccccc3nc2SCC(=O)Nc2cccc(C(F)(F)F)c2)CC(C)O1 (centres undefined)	Myeloid diff MLP active
CCc1ccc2c(c1)C(=O)C(=O)N2CC(=O)Nc1ccc(NC(=O)c2ccccn2)cc1	PP1 inh 16
CCOc1cc2c(c3c1C(c1ccccc1)N(S(=O)(=O)c1ccc(C)cc1)C3)C(=O)C=CC2=O (centres undefined)	NadD block 46, Myeloid diff MLP inconclusive (no result: HCV core dimer, PP1 inh, PP5 primary, Fh CTSL1 inh)
CC(C)CC(NC(=O)C1CCC(=O)N1)C(=O)NC(CC(C)C)C(=O)N1CCCC1C(N)=O (centres undefined)	Fh CTSL1 inh 17
COc1cccc(N(CC(=O)NC2CCCCC2)C(=O)CCC(=O)Nc2nc(C)cs2)c1	none
CCN(CC)C(=O)[C@H]1CC(CC(=O)NC/C=C(\C)CCC=C(C)C)C(=O)N2CCc3c([nH]c4ccccc34)[C@]12C (some centres undefined)	none (no result: HCV core dimer, PP1 inh, PP5 primary, Fh CTSL1 inh)
CCCCN1C(=O)C(=O)N(CC(=O)N2CCc3ccccc32)C1=O	none (no result: HCV core dimer, Fh CTSL1 inh)
O=C(Nc1ccc(-c2cn3c(n2)SCC3)cc1)c1ccc2c(c1)OCO2	Myeloid diff MLP active
O=C(Nc1nnc(S(=O)(=O)N2CCCCCC2)s1)c1ccccc1Br	none
CCOc1ccc(Br)cc1C(=O)Nc1ccc(C(=O)NCC(C)C)cc1	Myeloid diff MLP active
NNc1nc2c(-c3ccc(F)cc3)nnn2c2ccccc12	Myeloid diff MLP active
COc1ccc(-n2c(=S)[nH]c3cc(C(=O)NCc4ccco4)ccc3c2=O)c(OC)c1	Fh CTSL1 inh 18.6
CCOC(=O)c1cc(=O)n2c(nc3ccccc32)[nH]1	none
CCNCCNc1ccc(Cl)cc1[N+](=O)[O-]	Fh CTSL1 inh 36
Cc1ccccc1-c1nnc(NC(=O)CSc2nc3ccccc3s2)s1	PP1 inh 17
O=C(CSc1nnc2ccccn12)Nc1ccccc1C(=O)O	none
O=C(O)c1cnn(-c2nc(-c3ccc(Br)cc3)cs2)c1C(F)(F)F	none
O=C(NCC1(c2ccccc2)CCCC1)c1ccc(Br)cc1	none
NS(=O)(=O)c1ccc(NC(=O)COC(=O)COc2cccc(C(F)(F)F)c2)cc1	none
Cc1cc(C)c(S(=O)(=O)N2CCN(C(=O)N3CCCCC3)CC2)c(C)c1	Myeloid diff MLP active
Cc1ccc2nc(-c3cccc(-c4cccc(Cl)c4)c3)c(NCc3ccccc3)n2c1	PP1 inh 16
Cc1ccc(C23CC4CC(CC(NC(=O)NN)(C4)C2)C3)cc1	Fh CTSL1 inh 28.5
CCc1nnc(NC(=O)c2ccc(S(=O)(=O)N(C)c3ccccc3)cc2)o1	PP1 inh 16.4
CCN1C(=O)[C@H]2[C@@H](c3ccc(-c4ccc(F)cc4)c(OC)c3)N[C@@](CC(C)C)(C(=O)OC)[C@H]2C1=O	none (no result: NadD block, Myeloid diff MLP)
C=C1CC2(CC(c3ccccc3)OC(c3ccccc3)C2)OC1=O (centres undefined)	none (no result: HCV core dimer, PP1 inh, Myeloid diff MLP, PP5 primary, Fh CTSL1 inh)
COc1ccc(N(C)C(=O)Nc2ccc3nsnc3c2)cc1	none (no result: HCV core dimer, PP1 inh, PP5 primary, Fh CTSL1 inh)
CCOC(=O)c1c(NS(=O)(=O)c2ccc(Br)cc2)sc2c1CCC2	HCV core dimer 69.7
CC(=O)Nc1sc(/C(C#N)=C\c2cccc(Cl)c2)nc1-c1ccc(C)cc1	Myeloid diff MLP active
C=CCOc1cccc(C2C(C(=O)c3ccc(C)o3)=C(O)C(=O)N2Cc2ccncc2)c1 (centres undefined)	none
COC/C=C/C1=CC2=CC(=O)C(C)(OC(=O)c3cnc4ccccc4n3)C(=O)C2=CN1c1ccc(CO)cc1 (centres undefined)	HCV core dimer 56, PP1 inh 20 (no result: NadD block, Myeloid diff MLP)
Cn1c2ccccc2c2c(C(=O)O)cn(C3CCCC3)c(=O)c21	Fh CTSL1 inh 18
CCc1ccc2nc(Nc3nc(COC)cc(=O)[nH]3)nc(C)c2c1	none (no result: Myeloid diff MLP)
Nc1nc(-c2ccc(Cl)cc2)cc(C(F)(F)F)n1	none
COc1cc(Cl)c(C)cc1NC(=O)COC(=O)CCc1nc2ccccc2c(=O)[nH]1	none
c1ccc(-c2cc(NCCN3CCCCC3)c3ccccc3n2)cc1	none
COc1ccc(OC)c(NC(=O)c2ccc(Cl)cc2)c1	Fh CTSL1 inh 49
COc1ccc(S(=O)(=O)n2cccc2)c(OC)c1	none
CCOC(=O)CN1C(=O)S/C(=C\c2ccc(-c3cccc(C(=O)O)c3C)o2)C1=O	none
Cc1ccc(C)c(-c2nnc(NC(=O)CCS(=O)(=O)c3ccccc3)o2)c1	none
COc1ccc(-c2[nH]ncc2N=Nc2cc(C)cc(C)c2)cc1	Myeloid diff MLP active
Cc1cccc(C)c1NC(=O)C1(C)CSCC(=O)N1CC(C)C (centres undefined)	none (no result: HCV core dimer, NadD block, PP1 inh, PP5 primary, Fh CTSL1 inh)
CCc1nnc2sc(-c3ccc(NC(=O)CSc4ccc(Cl)cc4)cc3)nn12	none
Cc1cccc(C)c1-n1nnnc1C(c1ccnc2ccccc12)N1CCN(C/C=C/c2ccccc2)CC1 (centres undefined)	none (no result: HCV core dimer, PP1 inh, PP5 primary, Fh CTSL1 inh)
CN(CC(=O)Nc1ccccc1Br)C(=O)c1cccnc1Nc1cccc(C(F)(F)F)c1	none
CN1CCc2nc(SCC(=O)Nc3ccc(OC(F)(F)F)cc3)c(C#N)c(-c3cccs3)c2C1	Myeloid diff MLP active
